Assay outcomes (PubChem BioAssay)
KCNQ1 act: potentiates or activates the human KCNQ1 potassium channel; P51787; CHO-K1 KCNQ1, thallium flux FluxOR fluorescence; active compounds read high; B-score at 10 µM; actives 0.35% (n = 310,000);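 active = fluorescence ratio B-score, a plate-corrected score, at least three library SD, with initial intensity B-score within 5 SD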
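Assay system: stable KCNQ1 CHO-K1 line; medium: assay buffer, equal DMSO in all wells; timing: 90 min dye loading and 20 min compound exposure, both at room temperature; technique: kinetic FluxOR thallium fluorescence, 10-s 1-Hz baseline, 110-s post-stimulus read; read-out basis: B score of baseline-normalized fluorescence ratio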
hERG protect: hERG (human) protection from proarrhythmic block. Q12809. CHO-hERG, FluxOR thallium flux, dofetilide IC70 present. activation (rescue from dofetilide block), less the hit threshold, % at 10 µM. actives 0.51% (n = 310,000). AID 1511;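 active = activation above the mean of controls blocked by dofetilide plus 5 SD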;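 also: thallium influx through hERG after potassium depolarization seen as dye fluorescence rise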
KCNQ1 inh: blocks the human KCNQ1 potassium channel. CHO-K1 KCNQ1, FluxOR thallium flux fluorescence; active compounds read high. actives 1.3% (n = 310,000). B-score at 10 µM. AID 2642;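 active = compounds whose thallium flux B-score, printed positive for inhibition, exceeds three library SD while starting fluorescence stays within three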;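 also: channel opened by potassium depolarization with thallium stimulus after 20 min compound exposure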
KCNK9 inh-1: human KCNK9 channel inhibition; HEK293 KCNK9, FluxOR thallium flux fluorescence; active compounds read low; B-score at 10 µM; actives 1.2% (n = 310,000); AID 488922;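 active = ratio B-score over 3 SD below the library mean, with starting fluorescence within 5 SD of its mean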;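 also: negative B-score means less thallium flux so channel inhibition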
KCNK3 inh: human KCNK3 channel inhibition, primary screen. O14649. CHO-KCNK3 thallium flux, FluxOR fluorescence; active compounds read low. B-score at 10 µM. actives 0.84% (n = 340,000);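 active = B-score under library mean minus 4 SD, starting fluorescence ratio at most library mean plus 5 SD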;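 also: more negative B-score means stronger inhibition of thallium flux through KCNK3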
Kir21 block: inhibitors of mouse Kir2.1 inward-rectifier potassium channel. P35561. HEK293-Kir2.1, FluxOR thallium flux fluorescence; active compounds read low. B-score at 10 µM. actives 0.85% (n = 310,000);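 active = fluorescence ratio B-score at or below minus 3 SD of library scores, with starting-brightness B-score within 2 SD, cut at about -4.2 in these data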;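 also: channel flux triggered by added potassium and thallium sulfate stimulus; B-score of peak minus minimum fluorescence over baseline after thallium stimulus; more negative B-score means stronger Kir2.1 block with less thallium influx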
Target sequence (P35561 whole entry, looked up): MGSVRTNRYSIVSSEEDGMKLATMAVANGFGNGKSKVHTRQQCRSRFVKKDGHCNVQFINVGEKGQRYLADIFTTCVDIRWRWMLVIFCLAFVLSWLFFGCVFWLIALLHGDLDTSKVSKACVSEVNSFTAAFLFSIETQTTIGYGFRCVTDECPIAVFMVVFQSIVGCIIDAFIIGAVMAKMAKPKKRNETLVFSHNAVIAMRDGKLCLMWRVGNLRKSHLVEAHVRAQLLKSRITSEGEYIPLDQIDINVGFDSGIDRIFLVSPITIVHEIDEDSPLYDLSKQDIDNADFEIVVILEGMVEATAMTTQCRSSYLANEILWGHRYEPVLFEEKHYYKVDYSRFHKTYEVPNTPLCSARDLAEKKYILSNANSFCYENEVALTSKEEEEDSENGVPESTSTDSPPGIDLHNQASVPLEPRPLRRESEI
hERG inh: counter-screen for Kir2.1 inhibitors: effect on human hERG; hERG-expressing cells, thallium flux; shares compounds with Kir21 block; actives 20% (n = 320); inhibition, % at 10 µM;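 also: host cells are CHO cells stably expressing hERG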
KCNK9 inh-2: tests whether Kir2.1 inhibitors also affect human KCNK9. shares compounds with Kir21 block. KCNK9-expressing cells, ion flux inhibition. inhibition, % at 10 µM. actives 5% (n = 320)
Kir21 ephys inh: blocks mouse Kir2.1 current in automated electrophysiology. inhibition, % at 25 µM. shares compounds with Kir21 block. AID 463252. Kir2.1 cells, automated patch-clamp current inhibition. actives 71% (n = 320)
Numbers stand for hits. This is a sample that favours compounds with a hit; in the whole collection about 3.8% have one here. Unless noted, no rule for the calls is given here.

How did CCN(Cc1ccccc1)S(=O)(=O)c1ccc2c(c1)NC(=O)CS2 do in these assays?
KCNQ1 act: inactive; hERG protect: inactive; KCNQ1 inh: inactive; KCNK9 inh-1: inactive; KCNK3 inh: inactive; Kir21 block: -5.8; hERG inh: inactive; KCNK9 inh-2: inactive; Kir21 ephys inh: inactive

How did CCCN(CC(=O)Nc1ccccc1OC)C(=O)CSC(=S)N1CCCC1 do in these assays?
KCNK3 inh: inactive

Results for O=C(Nc1nccs1)c1ccc(Cl)c([N+](=O)[O-])c1 ?
KCNQ1 act: inactive; hERG protect: inactive; KCNQ1 inh: inactive; KCNK9 inh-1: inactive; KCNK3 inh: inactive; Kir21 block: inactive

How did CCC(c1nnc(SCC(=O)NC2CCCCC2)n1Cc1ccccc1)N(C)C (stereo not drawn) do in these assays?
KCNQ1 act: inactive; hERG protect: inactive; KCNQ1 inh: inactive; KCNK9 inh-1: inactive; KCNK3 inh: inactive; Kir21 block: inactive

What do the screens show for `CCCCCCSC1=C(C#N)C(c2ccc(C)o2)CC(=O)N1` (stereo not drawn)?
KCNQ1 act: inactive; hERG protect: inactive; KCNQ1 inh: inactive; KCNK9 inh-1: inactive; KCNK3 inh: inactive; Kir21 block: -6; hERG inh: inactive; KCNK9 inh-2: inactive; Kir21 ephys inh: inactive

How did CSc1ccc(CN2CCC(Cc3ccccc3)CC2)cc1 do in these assays?
KCNQ1 act: inactive; hERG protect: inactive; KCNQ1 inh: inactive; KCNK9 inh-1: inactive; KCNK3 inh: inactive; Kir21 block: -16; hERG inh: 67%; KCNK9 inh-2: inactive; Kir21 ephys inh: 33%

Results for CC(NCCC(Cc1ccccc1)c1ccco1)c1ccccc1 (stereo not drawn) ?
KCNQ1 act: inactive; hERG protect: inactive; KCNQ1 inh: inactive; KCNK9 inh-1: inactive; KCNK3 inh: inactive; Kir21 block: -13.9; hERG inh: inactive; KCNK9 inh-2: inactive; Kir21 ephys inh: inactive

Results for CCC(C)NCCOCCOc1ccccc1-c1ccccc1 (stereo not drawn) ?
KCNQ1 act: inactive; hERG protect: inactive; KCNQ1 inh: inactive; KCNK9 inh-1: inactive; KCNK3 inh: inactive; Kir21 block: -6.2; hERG inh: inactive; KCNK9 inh-2: inactive; Kir21 ephys inh: 35%

How did Cn1c(CC(=O)Nc2ccccc2F)nnc1SCC(=O)Nc1nccs1 do in these assays?
KCNQ1 act: inactive; hERG protect: inactive; KCNQ1 inh: inactive; KCNK9 inh-1: inactive; KCNK3 inh: inactive; Kir21 block: inactive

What do the screens show for `CCN(CC(=O)Nc1ccccc1OC)CC(=O)Nc1ccccc1-c1ccccc1`?
KCNQ1 act: inactive; hERG protect: inactive; KCNQ1 inh: inactive; KCNK9 inh-1: inactive; KCNK3 inh: inactive; Kir21 block: inactive

What do the screens show for `CCCCn1c(NS(=O)(=O)c2ccccc2)c(S(=O)(=O)c2ccc(C)cc2)c2nc3ccccc3nc21`?
KCNQ1 act: inactive; hERG protect: inactive; KCNQ1 inh: inactive; KCNK9 inh-1: inactive; KCNK3 inh: inactive; Kir21 block: inactive

Results for CC(=NCCN1CCN(C(C)=C2C(=O)c3ccccc3C2=O)CC1)C1=C(O)CC(C)(C)CC1=O ?
KCNQ1 act: inactive; hERG protect: inactive; KCNQ1 inh: inactive; KCNK9 inh-1: inactive; KCNK3 inh: inactive; Kir21 block: inactive

How did COc1ccc(-c2csc3ncn(-c4cccc(C)c4)c(=O)c23)cc1OC do in these assays?
KCNQ1 act: inactive; hERG protect: inactive; KCNQ1 inh: inactive; KCNK9 inh-1: inactive; KCNK3 inh: inactive; Kir21 block: inactive

Results for COc1ccc2ccccc2c1CNCc1ccc(C)cc1 ?
KCNQ1 act: inactive; hERG protect: inactive; KCNQ1 inh: inactive; KCNK9 inh-1: inactive; KCNK3 inh: inactive; Kir21 block: -9.11; hERG inh: inactive; KCNK9 inh-2: inactive; Kir21 ephys inh: 40.7%

Results for CC(C)(O)CN(C(=O)c1ccc([N+](=O)[O-])cc1)C1CCCC1 ?
KCNK3 inh: inactive

Results for CCC(c1nnc(SCC(=O)Nc2ccc(Cl)cc2C(F)(F)F)n1C1CCCCC1)N(C)C (stereo not drawn) ?
KCNQ1 act: inactive; hERG protect: inactive; KCNQ1 inh: inactive; KCNK9 inh-1: inactive; KCNK3 inh: inactive; Kir21 block: inactive

Results for CN(C)C(=O)CCc1ccc2c3c([nH]c2c1)[C@]1(CCc2ccccc2)[C@@H](C(=O)N2CCCCC2)C[C@H](CC(=O)NCCCn2ccnc2)C(=O)N1CC3 ?
KCNK3 inh: inactive

What do the screens show for `CCOC(=O)C1CCCN(C(=O)CN2C(=O)/C(=C/c3ccc(OC)cc3)Oc3ccccc32)C1` (stereo not drawn)?
KCNQ1 act: inactive; hERG protect: inactive; KCNQ1 inh: inactive; KCNK9 inh-1: inactive; KCNK3 inh: inactive; Kir21 block: inactive

How did COC(=O)c1ccc(Cl)c(NC(=O)CN(c2ccc3c(c2)OCO3)S(C)(=O)=O)c1 do in these assays?
KCNQ1 act: inactive; hERG protect: inactive; KCNQ1 inh: inactive; KCNK9 inh-1: inactive; KCNK3 inh: inactive; Kir21 block: inactive

How did Cc1ccc(N2CC(C(=O)Nc3ccccc3OC(F)F)CC2=O)cc1 (stereo not drawn) do in these assays?
KCNK3 inh: inactive

What do the screens show for `Cc1ccc(C(CCNC(C)c2cccs2)c2ccco2)cc1` (stereo not drawn)?
KCNQ1 act: inactive; hERG protect: inactive; KCNQ1 inh: inactive; KCNK9 inh-1: inactive; KCNK3 inh: inactive; Kir21 block: -8.39; hERG inh: 62.0%; KCNK9 inh-2: inactive; Kir21 ephys inh: inactive

How did COc1ccc(Br)cc1S(=O)(=O)N1CC(C)OC(C)C1 (stereo not drawn) do in these assays?
KCNQ1 act: inactive; hERG protect: inactive; KCNQ1 inh: inactive; KCNK9 inh-1: inactive; KCNK3 inh: inactive; Kir21 block: -6.23; hERG inh: inactive; KCNK9 inh-2: inactive; Kir21 ephys inh: 26.5%

Results for Cn1ncc2c(N3CCC(Cc4ccccc4)CC3)ncnc21 ?
KCNQ1 act: inactive; hERG protect: inactive; KCNQ1 inh: inactive; KCNK9 inh-1: inactive; KCNK3 inh: inactive; Kir21 block: inactive

Results for CC(C)O/C(=N\S(=O)(=O)c1ccc(Cl)cc1)c1ccccc1 ?
KCNQ1 act: inactive; hERG protect: inactive; KCNQ1 inh: inactive; KCNK9 inh-1: inactive; KCNK3 inh: inactive; Kir21 block: -8.3; hERG inh: inactive; KCNK9 inh-2: inactive; Kir21 ephys inh: 17%

How did CN(C)Cc1c(O)ccc2oc(Cc3ccccc3)cc12 do in these assays?
KCNQ1 act: inactive; hERG protect: inactive; KCNQ1 inh: inactive; KCNK9 inh-1: inactive; KCNK3 inh: inactive; Kir21 block: -5.9; hERG inh: inactive; KCNK9 inh-2: inactive; Kir21 ephys inh: 62%
